The values below come from ChEMBL document CHEMBL1165965, “Synthesis and structure-activity relationships of 1,2,3,4-tetrahydropyrido[2,3-b]pyrazines as potent and selective inhibitors of the anaplastic lymphoma kinase” (Bioorg Med Chem, 2010).

Test [1] deals with T1, cGMP-dependent protein kinase 1 (Homo sapiens) (UniProt Q13976).
T1 sequence (whole entry): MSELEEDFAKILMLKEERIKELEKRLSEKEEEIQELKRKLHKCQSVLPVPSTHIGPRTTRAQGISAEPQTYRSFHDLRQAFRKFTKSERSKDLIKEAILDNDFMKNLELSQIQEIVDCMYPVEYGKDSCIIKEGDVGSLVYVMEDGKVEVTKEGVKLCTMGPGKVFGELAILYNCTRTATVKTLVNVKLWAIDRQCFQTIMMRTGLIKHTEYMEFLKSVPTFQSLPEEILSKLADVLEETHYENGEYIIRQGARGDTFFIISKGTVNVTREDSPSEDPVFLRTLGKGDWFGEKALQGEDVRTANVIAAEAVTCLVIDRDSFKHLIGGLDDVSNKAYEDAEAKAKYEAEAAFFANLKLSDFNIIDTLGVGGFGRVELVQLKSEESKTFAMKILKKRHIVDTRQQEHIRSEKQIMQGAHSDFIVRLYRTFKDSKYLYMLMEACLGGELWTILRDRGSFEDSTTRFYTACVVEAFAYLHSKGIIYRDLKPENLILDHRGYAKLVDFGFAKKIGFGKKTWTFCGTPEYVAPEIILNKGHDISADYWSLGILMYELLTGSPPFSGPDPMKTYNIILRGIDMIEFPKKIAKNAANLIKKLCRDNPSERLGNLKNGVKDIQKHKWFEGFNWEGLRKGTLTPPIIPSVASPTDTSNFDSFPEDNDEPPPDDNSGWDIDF
The test is described as follows: Inhibition of PRKG1 at 1 uM.

In test [2] the target is 5'-AMP-activated protein kinase catalytic subunit alpha-2 (Homo sapiens) (UniProt P54646). The test is described as follows: Inhibition of AMPK-alpha2 at 1 uM. A digest of the protocol:
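Ambit KINOMEscan screen at a single concentration across a 250–400 kinase panel, recorded as percent inhibition. Selectivity was expressed as S(90), the fraction of kinases inhibited >90%.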

In test [3] the target is Dual specificity protein kinase CLK4 (Homo sapiens) (UniProt Q9HAZ1). The experiment in a line: Inhibition of CLK4 at 1 uM. In a few lines: (§1)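 Single-concentration screen using Ambit Bioscience KINOMEscan technology across a panel of 250–400 kinases. Per-kinase inhibition from this screen was summarized as S(90), the fraction of kinases inhibited by more than 90%.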
Sequence of Dual specificity protein kinase CLK4 (Homo sapiens) (Q9HAZ1 whole entry, looked up): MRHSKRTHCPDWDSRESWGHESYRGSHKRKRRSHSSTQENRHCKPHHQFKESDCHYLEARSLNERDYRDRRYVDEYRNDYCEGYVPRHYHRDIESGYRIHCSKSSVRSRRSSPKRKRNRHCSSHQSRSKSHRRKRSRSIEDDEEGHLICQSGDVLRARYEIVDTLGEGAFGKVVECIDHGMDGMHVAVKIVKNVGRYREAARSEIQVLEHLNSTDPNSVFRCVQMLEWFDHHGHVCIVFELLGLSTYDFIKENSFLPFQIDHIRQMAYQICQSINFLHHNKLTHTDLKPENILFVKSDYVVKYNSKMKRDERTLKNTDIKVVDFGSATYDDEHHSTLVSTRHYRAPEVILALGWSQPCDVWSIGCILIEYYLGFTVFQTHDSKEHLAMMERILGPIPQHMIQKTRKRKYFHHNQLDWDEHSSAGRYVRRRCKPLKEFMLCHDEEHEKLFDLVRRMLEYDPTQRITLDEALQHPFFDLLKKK
Test [4] has as its target Casein kinase II subunit alpha (Homo sapiens) (UniProt P68400). The experiment in a line: Inhibition of CSNK2A1 at 1 uM. A digest of the protocol:
as §1

For test [5], the target named is Dual specificity mitogen-activated protein kinase kinase 1 (Homo sapiens) (UniProt Q02750). The experiment in a line: Inhibition of MEK1 at 1 uM.
Sequence of Dual specificity mitogen-activated protein kinase kinase 1 (Homo sapiens) (Q02750 whole entry): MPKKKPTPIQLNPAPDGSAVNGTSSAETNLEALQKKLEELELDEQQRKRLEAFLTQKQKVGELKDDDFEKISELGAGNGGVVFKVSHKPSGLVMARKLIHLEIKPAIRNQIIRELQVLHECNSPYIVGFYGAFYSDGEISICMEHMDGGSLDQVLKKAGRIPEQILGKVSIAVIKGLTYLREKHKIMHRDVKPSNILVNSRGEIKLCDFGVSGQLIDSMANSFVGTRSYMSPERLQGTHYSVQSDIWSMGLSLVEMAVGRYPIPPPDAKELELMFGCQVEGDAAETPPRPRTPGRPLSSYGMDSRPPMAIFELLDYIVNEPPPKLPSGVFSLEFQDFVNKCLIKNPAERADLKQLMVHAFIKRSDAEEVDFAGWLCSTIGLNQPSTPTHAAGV
Test [6] has as its target T2, Mitogen-activated protein kinase 13 (Homo sapiens) (UniProt O15264).
T2 sequence (whole entry): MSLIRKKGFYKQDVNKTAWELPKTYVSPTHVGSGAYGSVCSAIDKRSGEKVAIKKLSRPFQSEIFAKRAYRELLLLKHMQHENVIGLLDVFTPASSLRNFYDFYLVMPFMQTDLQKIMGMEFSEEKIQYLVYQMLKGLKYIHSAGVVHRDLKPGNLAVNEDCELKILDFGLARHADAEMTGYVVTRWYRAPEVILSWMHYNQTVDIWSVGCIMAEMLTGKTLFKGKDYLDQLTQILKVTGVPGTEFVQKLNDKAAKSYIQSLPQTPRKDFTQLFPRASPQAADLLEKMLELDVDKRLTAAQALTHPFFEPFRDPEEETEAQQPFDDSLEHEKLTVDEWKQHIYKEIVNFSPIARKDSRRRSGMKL
The test is described as follows: Inhibition of p38-delta at 1 uM.

For test [7], the target named is T3, Serine/threonine-protein kinase TAO1 (Homo sapiens) (UniProt Q7L7X3).
T3 sequence (whole entry): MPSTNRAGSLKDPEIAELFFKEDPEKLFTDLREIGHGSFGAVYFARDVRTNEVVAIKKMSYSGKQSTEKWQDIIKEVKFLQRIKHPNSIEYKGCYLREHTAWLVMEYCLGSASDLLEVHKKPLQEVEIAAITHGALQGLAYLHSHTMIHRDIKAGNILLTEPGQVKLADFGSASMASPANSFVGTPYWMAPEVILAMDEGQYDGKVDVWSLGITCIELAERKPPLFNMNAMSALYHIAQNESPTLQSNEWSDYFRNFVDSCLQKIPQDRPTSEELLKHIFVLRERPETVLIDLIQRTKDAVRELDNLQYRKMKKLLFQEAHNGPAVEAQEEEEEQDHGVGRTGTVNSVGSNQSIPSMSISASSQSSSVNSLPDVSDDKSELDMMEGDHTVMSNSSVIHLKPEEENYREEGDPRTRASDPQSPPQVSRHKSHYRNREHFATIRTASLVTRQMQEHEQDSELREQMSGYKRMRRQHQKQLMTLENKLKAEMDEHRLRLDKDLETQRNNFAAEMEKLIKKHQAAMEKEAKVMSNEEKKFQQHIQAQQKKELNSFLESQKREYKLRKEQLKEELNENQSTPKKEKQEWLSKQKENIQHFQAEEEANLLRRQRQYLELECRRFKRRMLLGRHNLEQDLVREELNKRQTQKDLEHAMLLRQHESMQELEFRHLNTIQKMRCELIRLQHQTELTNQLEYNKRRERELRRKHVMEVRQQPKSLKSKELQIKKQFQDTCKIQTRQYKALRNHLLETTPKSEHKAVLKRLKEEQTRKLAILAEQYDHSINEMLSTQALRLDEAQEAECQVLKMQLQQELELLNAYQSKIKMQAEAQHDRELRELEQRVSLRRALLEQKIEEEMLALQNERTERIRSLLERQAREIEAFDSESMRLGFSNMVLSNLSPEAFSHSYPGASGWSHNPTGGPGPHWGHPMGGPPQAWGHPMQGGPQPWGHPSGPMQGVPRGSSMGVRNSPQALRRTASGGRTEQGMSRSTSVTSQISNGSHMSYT
The experiment in a line: Inhibition of TAO1 at 1 uM.

Test [8] relates to Tyrosine-protein kinase ABL1 (Homo sapiens), P00519 [F317L]. The test is described as follows: Inhibition of ABL1 F317L mutant at 1 uM.
Sequence of Tyrosine-protein kinase ABL1 (Homo sapiens), P00519 [F317L] (P00519 whole entry F317L): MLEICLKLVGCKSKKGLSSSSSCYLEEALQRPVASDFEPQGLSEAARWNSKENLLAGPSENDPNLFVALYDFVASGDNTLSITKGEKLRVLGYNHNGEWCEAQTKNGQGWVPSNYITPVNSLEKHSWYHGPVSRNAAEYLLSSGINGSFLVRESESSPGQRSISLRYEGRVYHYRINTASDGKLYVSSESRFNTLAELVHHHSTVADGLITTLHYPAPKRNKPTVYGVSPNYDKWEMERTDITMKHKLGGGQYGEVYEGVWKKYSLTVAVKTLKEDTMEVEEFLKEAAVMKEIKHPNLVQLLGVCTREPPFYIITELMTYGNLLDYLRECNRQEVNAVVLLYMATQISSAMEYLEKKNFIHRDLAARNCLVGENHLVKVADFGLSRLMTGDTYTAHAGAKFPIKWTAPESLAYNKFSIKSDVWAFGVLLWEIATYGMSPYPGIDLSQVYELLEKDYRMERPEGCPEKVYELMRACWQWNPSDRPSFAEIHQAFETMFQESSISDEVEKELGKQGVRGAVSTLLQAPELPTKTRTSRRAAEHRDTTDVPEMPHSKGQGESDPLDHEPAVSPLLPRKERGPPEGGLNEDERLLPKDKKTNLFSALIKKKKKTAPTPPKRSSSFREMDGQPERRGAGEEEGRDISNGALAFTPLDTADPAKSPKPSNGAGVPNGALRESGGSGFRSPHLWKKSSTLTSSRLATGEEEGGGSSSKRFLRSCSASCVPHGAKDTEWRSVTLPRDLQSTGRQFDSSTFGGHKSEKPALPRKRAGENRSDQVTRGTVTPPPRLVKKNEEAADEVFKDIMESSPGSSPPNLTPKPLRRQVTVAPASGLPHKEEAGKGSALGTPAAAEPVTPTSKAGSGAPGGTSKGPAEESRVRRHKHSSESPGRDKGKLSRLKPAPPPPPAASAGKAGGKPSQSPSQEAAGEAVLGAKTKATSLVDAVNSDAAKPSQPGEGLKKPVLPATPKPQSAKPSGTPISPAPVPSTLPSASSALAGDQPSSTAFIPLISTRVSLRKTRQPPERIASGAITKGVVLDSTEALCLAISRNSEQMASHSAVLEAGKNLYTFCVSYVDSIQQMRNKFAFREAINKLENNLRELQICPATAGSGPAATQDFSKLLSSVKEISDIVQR
Test [9] has as its target T4, Serine/threonine-protein kinase 17A (Homo sapiens) (UniProt Q9UEE5).
T4 sequence (whole entry): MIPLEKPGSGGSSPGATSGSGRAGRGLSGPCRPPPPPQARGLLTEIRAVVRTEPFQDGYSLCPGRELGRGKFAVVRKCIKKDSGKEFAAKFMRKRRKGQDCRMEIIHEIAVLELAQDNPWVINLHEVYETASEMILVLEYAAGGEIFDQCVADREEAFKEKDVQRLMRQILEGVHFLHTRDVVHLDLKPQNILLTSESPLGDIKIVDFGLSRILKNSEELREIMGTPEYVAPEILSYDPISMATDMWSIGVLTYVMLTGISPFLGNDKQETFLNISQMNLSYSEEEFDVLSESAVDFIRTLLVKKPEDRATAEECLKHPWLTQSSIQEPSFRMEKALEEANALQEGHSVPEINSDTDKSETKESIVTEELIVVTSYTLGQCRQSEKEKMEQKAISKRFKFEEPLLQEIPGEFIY
The test is described as follows: Inhibition of DRAK1 at 1 uM.

Sequence of 5'-AMP-activated protein kinase catalytic subunit alpha-2 (Homo sapiens) (P54646 whole entry, looked up): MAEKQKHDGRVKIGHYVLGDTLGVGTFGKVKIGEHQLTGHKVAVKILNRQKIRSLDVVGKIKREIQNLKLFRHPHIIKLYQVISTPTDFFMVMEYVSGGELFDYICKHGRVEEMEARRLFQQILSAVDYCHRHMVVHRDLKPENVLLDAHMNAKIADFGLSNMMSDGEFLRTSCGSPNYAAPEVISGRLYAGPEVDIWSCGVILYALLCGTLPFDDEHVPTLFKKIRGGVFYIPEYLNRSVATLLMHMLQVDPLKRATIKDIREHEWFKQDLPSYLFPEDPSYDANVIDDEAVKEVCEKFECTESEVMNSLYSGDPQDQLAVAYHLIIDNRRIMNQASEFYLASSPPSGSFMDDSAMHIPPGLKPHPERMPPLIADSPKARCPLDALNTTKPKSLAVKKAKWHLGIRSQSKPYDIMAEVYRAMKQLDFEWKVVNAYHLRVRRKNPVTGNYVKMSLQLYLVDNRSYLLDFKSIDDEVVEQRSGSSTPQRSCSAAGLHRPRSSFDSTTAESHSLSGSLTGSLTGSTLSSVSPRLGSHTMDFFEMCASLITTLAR
Sequence of Casein kinase II subunit alpha (Homo sapiens) (P68400 whole entry, looked up): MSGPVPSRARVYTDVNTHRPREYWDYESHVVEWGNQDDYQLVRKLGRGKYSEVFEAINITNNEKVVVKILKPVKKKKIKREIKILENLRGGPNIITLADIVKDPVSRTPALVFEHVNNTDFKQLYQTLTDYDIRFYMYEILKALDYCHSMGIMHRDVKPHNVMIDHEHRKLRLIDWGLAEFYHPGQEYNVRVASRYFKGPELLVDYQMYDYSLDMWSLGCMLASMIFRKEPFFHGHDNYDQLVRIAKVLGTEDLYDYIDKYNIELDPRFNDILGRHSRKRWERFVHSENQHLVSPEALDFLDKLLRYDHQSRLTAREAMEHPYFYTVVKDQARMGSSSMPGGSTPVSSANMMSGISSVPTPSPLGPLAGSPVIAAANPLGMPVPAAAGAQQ

For `O=C(c1ccc(-c2cnc3c(c2)N(Cc2cc(Cl)ccc2C(F)(F)F)CCN3)cc1)N1CCCCC1`, the inhibition in test [1], in [2], in [3] and in [4] was < 50% each time.

As for `CN1CCN(c2ccc(-c3cnc4c(c3)N(Cc3c(F)ccc(F)c3Cl)CCN4)cn2)CC1`, the inhibition is < 50% in test [5]; < 50% in test [6]; < 50% in [1]; < 50% in test [7]; 77% in test [8]; < 50% in test [2]. Also, the inhibition in test [3], in test [4] and in [9] was < 50% each time.

For the molecule `COC1CCN(C(=O)c2ccc(-c3cnc4c(c3)N(Cc3cc(Cl)ccc3C(F)(F)F)CCN4)cc2)CC1`, the inhibition in test [1], in [2], in [3] and in [4] was < 50% in each case.

As to `O=C(O)c1ccc(-c2cnc3c(c2)N(Cc2cc(Cl)ccc2C(F)(F)F)CCN3)cc1`, the inhibition in [1], in test [8], in test [2], in test [3] and in test [4] was < 50% in each case.

In the case of `FC(F)(F)c1ccc(Cl)cc1CN1CCNc2ncc(-c3ccnc(N4CCNCC4)c3)cc21`, the inhibition in [5], in test [6], in test [1], in [7], in test [8] and in test [2] was < 50% in each case. Further, the inhibition in test [3], in test [4] and in test [9] was < 50% each time.

As for `CN1CCN(c2ccc(-c3cnc4c(c3)N(Cc3cc(Cl)ccc3Cl)CCN4)cn2)CC1`, the inhibition in test [5], in [6], in test [1], in [7], in test [8] and in [2] was < 50% each time. For the same molecule, the inhibition in test [3], in test [4] and in test [9] was < 50% each time.

As for `O=C(c1ccc(-c2cnc3c(c2)N(Cc2cc(Cl)ccc2C(F)(F)F)CCN3)cc1)N1CCC(N2CCCC2)CC1`, the inhibition in test [1], in test [2], in test [3] and in test [4] was < 50% throughout.

Turning to `CN1CCN(c2ccc(-c3cnc4c(c3)N(Cc3cc(Cl)ccc3C(F)(F)F)CCN4)cn2)CC1`, the inhibition in test [5], in [6], in test [1], in test [7], in [8] and in test [2] was < 50% each time. In addition, the inhibition in [3], in [4] and in test [9] was < 50% in each case.

`CC(=O)N1CCN(c2cc(-c3cnc4c(c3)N(Cc3cc(Cl)ccc3C(F)(F)F)CCN4)ccn2)CC1`: the inhibition in [5], in test [6], in test [1], in test [7], in test [8] and in test [2] was < 50% in each case. Besides, the inhibition in test [3], in test [4] and in [9] was < 50% throughout.

Take `CN1CCN(c2ccc(-c3cnc4c(c3)N(Cc3cc(F)ccc3F)CCN4)cn2)CC1`: the inhibition in test [5], in [6], in test [1], in test [7], in test [8] and in test [2] was < 50% throughout. Moreover, the inhibition in test [3], in test [4] and in [9] was < 50% in each case.
